Experimental data from ChEMBL document CHEMBL4689842, “EUbOPEN Chemogenomics Library wave 1” (2021).

Tested on: HEK-293T
Assay: Multiplex assay against HEK293T;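 on Population Tubulin-Different-Phenotype (%): share of the cells with healthy nuclei that show this phenotype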
Format: toxicity, cell-based
Details: human
How it was run: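 On a CQ1 microscope at 37°C and 5% CO2, live cells were imaged after compound addition. They had been stained at seeding with Hoechst33342, BioTracker Green Microtubule Cytoskeleton Dye, MitoTracker Red and Annexin V Alexa Fluor 680. CellPathfinder machine-learning gating assigned cells to Hoechst high-intensity objects or normal cells, normal cells to healthy, pyknosed or fragmented nuclei, and pyknosed cells to mitotic or apoptotic. Tubulin, mitochondrial-mass and membrane-permeability phenotypes are per cents of healthy-nucleus cells.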

[1] = 12 h, 1 µM, compound concentration 1 uM, replicate 1
[2] = 12 h, 1 µM, compound concentration 1 uM, replicate 2
[3] = 12 h, 10 µM, compound concentration 10 uM, replicate 1
[4] = 12 h, 10 µM, compound concentration 10 uM, replicate 2
[5] = 24 h, 1 µM, compound concentration 1 uM, replicate 1
[6] = 24 h, 1 µM, compound concentration 1 uM, replicate 2
[7] = 24 h, 10 µM, compound concentration 10 uM, replicate 1
[8] = 24 h, 10 µM, compound concentration 10 uM, replicate 2
[9] = 48 h, 1 µM, compound concentration 1 uM, replicate 1
[10] = 48 h, 1 µM, compound concentration 1 uM, replicate 2
[11] = 48 h, 10 µM, compound concentration 10 uM, replicate 1
[12] = 48 h, 10 µM, compound concentration 10 uM, replicate 2

COc1ccc(NS(=O)(=O)c2sc3ccc(Cl)cc3c2C)cc1N1CCNCC1.Cl
Population Apoptotic (%) [1]: 40% | Population Fragmented Nuclei (%) [1]: 17% | Population Healthy Nuclei (%) [1]: 36% | Population Hoechst High Intensity Objects (%) [1]: 35% | Population Membrane Permeable-Phenotype (%) [1]: 5% | Population Mitochondria Different-Phenotype (%) [1]: 66% | Population Mitotic Cells (%) [1]: 59% | Population Normal (%) [1]: 64% | Population Pyknosed Nuclei (%) [1]: 45% | Population Tubulin-Different-Phenotype (%) [1]: 32% | Total Cell Count [1]: 385 | Population Apoptotic (%) [2]: 15% | Population Fragmented Nuclei (%) [2]: 5% | Population Healthy Nuclei (%) [2]: 41% | Population Hoechst High Intensity Objects (%) [2]: 3% | Population Membrane Permeable-Phenotype (%) [2]: 15% | Population Mitochondria Different-Phenotype (%) [2]: 25% | Population Mitotic Cells (%) [2]: 84% | Population Normal (%) [2]: 96% | Population Pyknosed Nuclei (%) [2]: 53% | Population Tubulin-Different-Phenotype (%) [2]: 39% | Total Cell Count [2]: 233 | Population Apoptotic (%) [3]: 71% | Population Fragmented Nuclei (%) [3]: 7% | Population Healthy Nuclei (%) [3]: 33% | Population Hoechst High Intensity Objects (%) [3]: 12% | Population Membrane Permeable-Phenotype (%) [3]: 4% | Population Mitochondria Different-Phenotype (%) [3]: 99% | Population Mitotic Cells (%) [3]: 28% | Population Normal (%) [3]: 87% | Population Pyknosed Nuclei (%) [3]: 59% | Total Cell Count [3]: 350 | Population Apoptotic (%) [4]: 57% | Population Fragmented Nuclei (%) [4]: 3% | Population Healthy Nuclei (%) [4]: 16% | Population Hoechst High Intensity Objects (%) [4]: 4% | Population Membrane Permeable-Phenotype (%) [4]: 6% | Population Mitochondria Different-Phenotype (%) [4]: 86% | Population Mitotic Cells (%) [4]: 42% | Population Normal (%) [4]: 95% | Population Pyknosed Nuclei (%) [4]: 79% | Population Tubulin-Different-Phenotype (%) [4]: 96% | Total Cell Count [4]: 186 | Population Apoptotic (%) [5]: 46% | Population Fragmented Nuclei (%) [5]: 21% | Population Healthy Nuclei (%) [5]: 40% | Population Hoechst High Intensity Objects (%) [5]: 39% | Population Membrane Permeable-Phenotype (%) [5]: 2% | Population Mitochondria Different-Phenotype (%) [5]: 61% | Population Mitotic Cells (%) [5]: 53% | Population Normal (%) [5]: 60% | Population Pyknosed Nuclei (%) [5]: 38% | Population Tubulin-Different-Phenotype (%) [5]: 43% | Total Cell Count [5]: 399 | Population Apoptotic (%) [6]: 22% | Population Fragmented Nuclei (%) [6]: 4% | Population Healthy Nuclei (%) [6]: 58% | Population Hoechst High Intensity Objects (%) [6]: 2% | Population Membrane Permeable-Phenotype (%) [6]: 4% | Population Mitochondria Different-Phenotype (%) [6]: 36% | Population Mitotic Cells (%) [6]: 77% | Population Normal (%) [6]: 97% | Population Pyknosed Nuclei (%) [6]: 36% | Population Tubulin-Different-Phenotype (%) [6]: 54% | Total Cell Count [6]: 278 | Population Apoptotic (%) [7]: 74% | Population Fragmented Nuclei (%) [7]: 10% | Population Healthy Nuclei (%) [7]: 34% | Population Hoechst High Intensity Objects (%) [7]: 21% | Population Membrane Permeable-Phenotype (%) [7]: 4% | Population Mitochondria Different-Phenotype (%) [7]: 98% | Population Mitotic Cells (%) [7]: 25% | Population Normal (%) [7]: 78% | Population Pyknosed Nuclei (%) [7]: 54% | Population Tubulin-Different-Phenotype (%) [7]: 97% | Total Cell Count [7]: 356 | Population Apoptotic (%) [8]: 90% | Population Fragmented Nuclei (%) [8]: 4% | Population Healthy Nuclei (%) [8]: 25% | Population Hoechst High Intensity Objects (%) [8]: 8% | Population Membrane Permeable-Phenotype (%) [8]: 2% | Population Mitochondria Different-Phenotype (%) [8]: 97% | Population Mitotic Cells (%) [8]: 9% | Population Normal (%) [8]: 91% | Population Pyknosed Nuclei (%) [8]: 70% | Total Cell Count [8]: 187 | Population Apoptotic (%) [9]: 47% | Population Fragmented Nuclei (%) [9]: 23% | Population Healthy Nuclei (%) [9]: 51% | Population Hoechst High Intensity Objects (%) [9]: 29% | Population Membrane Permeable-Phenotype (%) [9]: 1% | Population Mitochondria Different-Phenotype (%) [9]: 37% | Population Mitotic Cells (%) [9]: 52% | Population Normal (%) [9]: 70% | Population Pyknosed Nuclei (%) [9]: 25% | Population Tubulin-Different-Phenotype (%) [9]: 32% | Total Cell Count [9]: 493 | Population Apoptotic (%) [10]: 15% | Population Fragmented Nuclei (%) [10]: 4% | Population Healthy Nuclei (%) [10]: 81% | Population Hoechst High Intensity Objects (%) [10]: 4% | Population Membrane Permeable-Phenotype (%) [10]: 3% | Population Mitochondria Different-Phenotype (%) [10]: 9% | Population Mitotic Cells (%) [10]: 84% | Population Normal (%) [10]: 95% | Population Pyknosed Nuclei (%) [10]: 14% | Population Tubulin-Different-Phenotype (%) [10]: 41% | Total Cell Count [10]: 485 | Population Fragmented Nuclei (%) [11]: 13% | Population Healthy Nuclei (%) [11]: 39% | Population Hoechst High Intensity Objects (%) [11]: 26% | Population Membrane Permeable-Phenotype (%) [11]: 0% | Population Mitochondria Different-Phenotype (%) [11]: 100% | Population Normal (%) [11]: 73% | Population Pyknosed Nuclei (%) [11]: 47% | Population Tubulin-Different-Phenotype (%) [11]: 95% | Total Cell Count [11]: 367 | Population Apoptotic (%) [12]: 77% | Population Fragmented Nuclei (%) [12]: 4% | Population Healthy Nuclei (%) [12]: 28% | Population Hoechst High Intensity Objects (%) [12]: 15% | Population Membrane Permeable-Phenotype (%) [12]: 6% | Population Mitochondria Different-Phenotype (%) [12]: 95% | Population Mitotic Cells (%) [12]: 22% | Population Normal (%) [12]: 84% | Population Pyknosed Nuclei (%) [12]: 67% | Population Tubulin-Different-Phenotype (%) [12]: 91% | Total Cell Count [12]: 188
